In ChEMBL document CHEMBL1156217, “Antioxidant and antiproliferative activities of hydroxyl-substituted Schiff bases” (Bioorg Med Chem Lett, 2010):
Calls of active or inactive are those of the source. No cut-off for these calls is given here.

What was measured:
[1] = Antioxidant activity assessed as galvinoxyl radical scavenging activity in ethyl acetate by UV-visible spectroscopy; format: functional
In short: (§1)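 The rate constant k (M−1 s−1) came from the slope of pseudo-first-order kobs against compound concentration. Some rates were instead taken from second-order kinetics at a 1/1 compound/GO• ratio. Values are mean±SD of three determinations.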

HepG2 = assay: Growth inhibition of human HepG2 cells after 72 hrs by sulforhodamine B assay; format: functional, cell-based; conditions: HepG2, 72 h
[2] = Antioxidant activity assessed as galvinoxyl radical scavenging activity in methanol by UV-visible spectroscopy; format: functional; in short: as §1
[3] = Stability in PBS at pH 7.4 by UV-visible spectroscopy; format: physicochemical; conditions: buffer
[4] = Antioxidant activity assessed as against AAPH-induced oxidative damage of pBR322 plasmid DNA assessed as single strand breakage at 10 uM by gel electrophoresis; format: functional
In short: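 Supercoiled pBR322 plasmid DNA (100 ng) incubated with AAPH and/or test compound in PBS, pH 7.4, at 37 °C for 60 min. Strand breakage was assessed by agarose gel electrophoresis as conversion of the supercoiled form to open-circular (single-strand break) and linear (double-strand break) DNA.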

[5] = Stability in PBS at pH 7.4 by UV-visible spectroscopy in presence of HSA; format: physicochemical; conditions: buffer

With COc1ccc(/N=C/c2ccc(O)cc2)cc1 the Activity [1] was 1.1 M⁻¹ s⁻¹, the IC50 (HepG2) was > 300 µM and the Activity [2] was 2.48 M⁻¹ s⁻¹.
In the case of Oc1ccc(/N=C/c2ccc(O)c(O)c2)cc1, the Activity [1] is reported as 1080 M⁻¹ s⁻¹, the IC50 (HepG2) is reported as 5.6 µM and the Stability [3] is reported as “Unstable”. The Activity [2] was 14800 M⁻¹ s⁻¹, the Activity [4] was “Active” and the Stability [5] was “Stable”.
For Oc1ccccc1/C=N/c1ccccc1 [2-((PHENYLIMINO)METHYL)PHENOL], the Activity [1] was 0.01 M⁻¹ s⁻¹, the IC50 (HepG2) was > 300 µM and the Activity [2] was 0.04 M⁻¹ s⁻¹.
Molecule Oc1ccc(/N=C/c2ccccc2)cc1 [4-(BENZYLIDENEAMINO)PHENOL] has an Activity [1] of 31.9 M⁻¹ s⁻¹, an IC50 (HepG2) of 108 µM and an Activity [2] of 120 M⁻¹ s⁻¹.
With COc1cc([C@@H]2c3cc4c(cc3[C@@H](O[C@@H]3O[C@@H]5CO[C@@H](C)O[C@H]5[C@H](O)[C@H]3O)[C@H]3COC(=O)[C@H]23)OCO4)cc(OC)c1O [ETOPOSIDE] the IC50 (HepG2) was 4.1 µM.
Molecule Oc1ccc(/C=C/c2cc(O)cc(O)c2)cc1 [RESVERATROL] has an Activity [1] of 13.4 M⁻¹ s⁻¹, an IC50 (HepG2) of 79.6 µM and an Activity [2] of 42 M⁻¹ s⁻¹. The Activity [4] was “Active”.
